The source of these data is PubChem BioAssay AID1885 (Broad Institute, 2009).

Out of some 300,000 compounds screened, about 4,400 (1.5%) were called active. What follows is part of a selection rich in actives, with near analogues and random picks from the rest. Values without a mark were called inactive.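 How the source made its calls: active means mean inhibition across valid replicates above about 55% (limit read from the data); inconclusive means mean below that limit but half or more replicates reach it; inactive means mean below it, under half of replicates reach it.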

The nature of the experiment: Trypanosoma cruzi replication blockers in host cells – luminescence, NIH3T3 host cells, primary screen (AID 1885).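 Further: signal also drops with host cell toxicity which is not excluded here; 0% = plate median of DMSO wells and 100% = zero luminescence signal; higher percent means less beta-gal luminescence so fewer parasites.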 The settings on record: T. cruzi beta-gal in NIH3T3, luminescence, 90 h; hits give high values; concentration not given here. The essentials: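 Material: NIH/3T3 host cells with β-galactosidase reporter T. cruzi; Input: 5,000 host fibroblasts per well; Medium: DMEM, 2% fetal bovine serum; Compound: 50 nL DMSO compound solution per well; Schedule: 3 h host attachment, then at least 90 h co-culture; Detection: luminescent β-galactosidase signal after 60 min lysis.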
One may read the inhibition as the relative decrease from the control value, in per cent. In the case of `COc1cccc(-c2nc(CS(=O)(=O)CC(=O)NCCc3ccc(OC)c(OC)c3)c(C)o2)c1`, the inhibition was 21.5%.
On to `COc1ccc(C(CNC(=O)c2ccc(S(=O)(=O)Nc3ccccc3C)cc2)N2CCOCC2)cc1` (centres undefined), for which the inhibition was -0.159%.
Under `O=S(=O)(O)Oc1c[nH]c2ccccc12` stands -8.75%; under `CC(=O)c1cc(CN2CCC(n3nccc3NC(=O)c3ccccc3Cl)CC2)cs1`, 9.08%; under `Cc1ccc(NC(=O)c2cnc(SCC(=O)NCC3CCCO3)n(C)c2=O)cc1` (centres undefined), -7.14%.
Take `COc1cc2ccccc2cc1C(=O)Nc1nc(C)c(C(C)=O)s1`: the inhibition is -2.79%.
Under `Cc1ccc(N2CC(C(=O)Nc3cc(Cl)ccc3-n3cncn3)CC2=O)cc1` (centres undefined) stands -5.75%.
With `Cc1onc(-c2ccccc2Cl)c1C(=O)N(Cc1ccc(N(C)C)cc1)C(C)C`, the inhibition was 37.7%.
`Cc1c(NC(=O)C(C)Oc2cccc(Cl)c2)c(=O)n(-c2ccccc2)n1C` (centres undefined): the inhibition is -6.21%.
`Cc1cc(Cl)ccc1OCc1nc(-c2ccncc2)no1`: the inhibition was 74.8% (active).
For the molecule `O=C(NCCS(=O)(=O)N1CCN(c2ccc(F)cc2)CC1)c1ccc2c(c1)OCO2`, the inhibition was -12.2%.
In the case of `Nc1nc(Sc2ncccc2[N+](=O)[O-])n[nH]1`, the inhibition is -19.9%.
For the molecule `O=C(CSc1cccc2cccnc12)N/N=C/c1cccnc1`, the inhibition is 64.7% (active).
As for `COc1cc(NS(=O)(=O)c2ccc3ccccc3c2)c2ncccc2c1`, the inhibition was 76.5% (active).
With `O=C(CCN1CCN(C/C=C/c2ccccc2)CC1)Nc1cccc(F)c1`, the inhibition is 58.2% (active).
As to `CN(CCOc1ccccc1)C(=O)c1cc(COc2c(F)cccc2F)on1`, the inhibition is -2.25%.
Under `COc1ccc(CNc2ccc3c(c2)CCC3)cc1OC` stands 65.6% (active); under `COc1ccc(CNC(=O)C(=O)N2CCC3(CC2)OCCN3S(=O)(=O)c2ccc(C)cc2)cc1`, -4.09%.
Consider `O=C(Nc1cc(Cl)ccc1N1CCOCC1)c1ccc(N2CCCC2=O)cc1`, for which the inhibition was -1.5%.
Take `O=C(N/N=C/c1cc(Br)c(O)c([N+](=O)[O-])c1)C(O)(c1ccccc1)c1ccccc1`: the inhibition was -7.65%.
Take `CCOc1ccc(S(=O)(=O)N2CCC(C(=O)OCc3ccc(OC)cc3)CC2)cc1`: the inhibition is -1.31%.
On to `COc1nc(N=C(N)N)nc2c(C)cccc12`, for which the inhibition is 44.2%.
Turning to `CCOC(=O)N1CCN(C(c2cccnc2)c2ccc3cccnc3c2O)CC1` (centres undefined), the inhibition is 30.1%.
`CCc1cccc(C)c1NC(=O)COC(=O)CNC(=O)c1cccs1`: the inhibition is -15.5%.
`COc1ccc(C(C)=O)cc1COc1ccc(Cl)c(C)c1`: the inhibition was 14.6%.
For `COc1ccc(NC(=O)CSc2nnc(Cc3ccccc3)c(=O)n2N)cc1`, the inhibition is -3.84%.
`COc1ccccc1OCC(O)CN1CCOCC1` (centres undefined): the inhibition was 1.66%.
Under `CCOC(=O)CNc1nc(Cl)nc(Nc2ccc(OC)cc2OC)n1` stands -0.745%.
For `O=C(O)CN1CCN(C(c2ccccc2)c2ccccc2)CC1`, the inhibition was -9.78%.
For `O=C(/C(=C/c1cccc(Cl)c1)c1nc2ccccc2[nH]1)c1ccccc1`, the inhibition is 68.4% (active).
Take `Cc1ccc(-c2csc(NC(=O)C3=COCCO3)n2)cc1C`: the inhibition is 71.6% (active).
Regarding `COc1ccc(-c2noc(COc3ccc(Cl)c(C)c3)n2)cc1`, the inhibition was -9.09%.
Turning to `COc1ccccc1C(=O)NC(=O)COC(=O)C1CC1`, the inhibition was 5.64%.
For the molecule `CCOc1ccc(-c2cc(C(=O)N/N=C/c3ccc(O)cc3)c3ccccc3n2)cc1`, the inhibition was 18.7%.
In the case of `Cc1cccc(-n2ncc(Cl)c(Cl)c2=O)c1`, the inhibition was 65.8% (active).
Take `Cc1cc2nc3n(c2cc1C)CC1CC(C(=O)NCCC(C)C)N(C)C31` (centres undefined): the inhibition is -2.62%.
As for `O=C(COc1cccc2ccccc12)Nc1cc(S(=O)(=O)N2CCOCC2)ccc1N1CCOCC1`, the inhibition is 2.7%.
Under `COC(=O)c1ccccc1NC(=S)NC(=O)c1ccccc1F` stands -19.3%.
In the case of `CC(C)(C)c1cc(C(=O)N/N=C/c2ccc([N+](=O)[O-])s2)n[nH]1`, the inhibition is 57.6% (active).
`Cc1cc(C)c2[nH]c(=O)c(CN(Cc3ccccc3)C(=S)NCCCN(C)C)cc2c1`: the inhibition is 59.1% (active).
As to `O=[N+]([O-])c1cc(S(=O)(=O)Nc2cccc(Cl)c2)ccc1N=Nc1c(O)[nH]c2ccccc12`, the inhibition was 61.7% (active).
Under `Cc1cccc2cc(CN(Cc3cccs3)C(=S)NCc3ccco3)c(=O)[nH]c12` stands 18.3%; under `CCOc1ccc(C(=O)CCC(=O)NC2=NCCS2)cc1`, 10.9%.
Consider `CN(CC(=O)Nc1ccc(F)cc1)CC(=O)Nc1ccc(Cl)c(S(=O)(=O)N2CCOCC2)c1`, for which the inhibition is -1.87%.
Regarding `Cc1sc2ncnc(N3CCC(C(=O)Nc4nc5ccc(Cl)cc5s4)CC3)c2c1C`, the inhibition was 27%.
For `O=C(CSc1n[nH]c(=O)n1-c1ccccc1)Nc1ccccc1C(F)(F)F`, the inhibition was -3.4%.
With `COc1ccc(NC(=O)CCNC(=O)Cn2cnc3sc4c(c3c2=O)CCCC4)cc1OC`, the inhibition is -2.4%.
Turning to `CC(=O)c1ccc(S(=O)(=O)NC2CC(=O)N(c3ccc4c(c3)OCCO4)C2)cc1` (centres undefined), the inhibition is 0.0508%.
Turning to `Cc1ccc(-c2nn(-c3ccccc3)cc2/C=N/NC(=O)c2ccc3c(c2)OCO3)cc1`, the inhibition was 28%.
In the case of `O=C(CC1SC(N2CCCC2)=NC1=O)Nc1ccc(C(=O)NCCc2ccc(F)cc2)cc1` (centres undefined), the inhibition was -6.73%.
Consider `CCN(CC)CCN(C(=O)c1ccc(S(=O)(=O)N2CCOCC2)cc1)c1nc2cc3c(cc2s1)OCCO3`, for which the inhibition is 50.5%.
With `COc1ccc(-c2cc(C(F)(F)F)nc(NCc3cccnc3)n2)cc1`, the inhibition was 49.2%.
Consider `O=S(=O)(NC1CCCCC1N1CCN(c2ccccc2F)CC1)c1ccccc1` (centres undefined), for which the inhibition was 20.8%.
As to `O=C(c1ccncc1)N1CCN(S(=O)(=O)c2cccc([N+](=O)[O-])c2)CC1`, the inhibition was 25.7%.
In the case of `CCCNC(=O)c1c(N)n(-c2ccc(S(N)(=O)=O)cc2)c2nc3ccccc3nc12`, the inhibition was -22.9%.
Turning to `C=CS(=O)c1sc(Cl)c(N2CCOCC2)c1[N+](=O)[O-]` (centres undefined), the inhibition was 69.9% (active).
In the case of `NC(=O)Cc1nc2scc(-c3ccc(Cl)cc3)c2c(=O)[nH]1`, the inhibition is -9.75%.
As to `COc1cc(NC(=O)CSc2ccc(-c3cccnc3)nn2)cc(OC)c1`, the inhibition is 1.76%.
For the molecule `N#CCc1c(C#N)c(N)nc(N2CCCC2)c1C#N`, the inhibition was 8.26%.
As for `Cc1cc(C)nc(S/C=C/C(=O)c2ccccc2)n1`, the inhibition was 12%.
Take `Cn1nc([N+](=O)[O-])nc1Sc1ccc(C(C)(C)C)cc1`: the inhibition is 27%.
`Cc1cccc(NC(=O)Nc2cccc(Oc3c(F)c(F)c(F)c(F)c3F)c2)c1`: the inhibition is 68.5% (active).
`c1ccc2c(C[n+]3csc4ccccc43)cccc2c1`: the inhibition is 59.8% (active).
To `COc1ccc(OC)c(NC(=O)c2ccc3c(c2)C(=O)N(c2ccc(OC(C)=O)cc2)C3=O)c1` belongs -18%; to `CCOc1ccc(CCNC(=O)C(CC)n2nc(C)n3c(cc4sccc43)c2=O)cc1OCC` (centres undefined), 59.3% (active).
In the case of `CC1(c2cccc([N+](=O)[O-])c2)CC(C)(C)N(C(=O)c2ccccc2)c2ccccc21` (centres undefined), the inhibition was 37.9%.
With `CC[C@@]12C(=O)N(c3ccccc3)C(=O)N1[C@H](c1ccc(Br)cc1)[C@@H]1C(=O)N(C(C)(C)C)C(=O)[C@@H]12`, the inhibition is 1.35%.
In the case of `O=C(Nc1cccc(Br)c1)c1ccc2snnc2c1`, the inhibition was 10.3%.
`CCOc1ccc(S(=O)(=O)Nc2ccc(C(=O)NCCCN3CCCC3=O)cc2)cc1`: the inhibition was 3.32%.
With `Cc1cc(/C=N/NC(=O)c2cccnc2)c(C)n1CC(C)C`, the inhibition was -5.46%.
With `Brc1cnc2ccccc2c1N1CCCCC1`, the inhibition was 0.276%.
To `Cc1nc(N2CCN(c3ccccn3)CC2)c2c(C)c(C(=O)Nc3ccc(F)c(Cl)c3)sc2n1` belongs 3.99%.
With `CSc1nc2ccccc2cc1/C=C(\C#N)c1ccc(Cl)cc1Cl`, the inhibition was 4.89%.
Consider `Cc1ccc(N=C2SCCCN2C(=O)c2cccc(N3C(=O)CCC3=O)c2)cc1Cl`, for which the inhibition was 35.8%.
As to `Cc1ccc(-c2cc(=O)[nH]c(NCc3ccccc3)n2)cc1`, the inhibition was -16.4%.
For the molecule `CN1CCN(c2ccc(S(=O)(=O)Nc3ccccc3)cc2[N+](=O)[O-])CC1`, the inhibition is 18.5%.
Consider `CC(C)CC(O)C1CCN(C(=O)CCc2nnc(-c3ccc4c(c3)OCO4)o2)CC1` (centres undefined), for which the inhibition is 3.35%.
As to `Cc1cc(C)c(-c2c(O)c3ccccc3n(C)c2=O)c(C)c1`, the inhibition was -3.11%.
Under `COc1cccc2sc(Nc3nc(C)c(C(C)=O)s3)nc12` stands 89.1% (active).
Under `CC(=O)c1ccc(S(=O)(=O)NCc2nnnn2-c2ccccc2)cc1` stands -4.22%; under `CCOC(=O)c1ccc(NC(=O)c2ccc(NC(=O)C3CCCO3)cc2)cc1` (centres undefined), 3.02%.
Under `Cc1ccc(C(=O)c2c(NC(=O)c3ccncc3)sc3c2CCCC3)cc1` stands 57.9% (active); under `Cc1ccc(S(=O)(=O)c2c[nH]c3ccc(Cl)cc3c2=O)cc1`, 5.53%.
Consider `Cc1nc2nc(CSc3nc4ccccc4s3)cc(=O)n2[nH]1`, for which the inhibition was -6.18%.
Consider `CCCCn1c(N)c(N(CCOC)C(=O)c2cccc(S(=O)(=O)N(C)c3ccccc3)c2)c(=O)[nH]c1=O`, for which the inhibition was 2.71%.
For the molecule `COc1ccc(CNC(=O)CCCn2nc(C)c([N+](=O)[O-])c2C)cc1`, the inhibition was -2.92%.
For `O=C(NC(=S)Nc1ccccc1C(=O)O)c1ccc(-c2ccc(Br)cc2)o1`, the inhibition was 61.6% (active).
On to `N#Cc1ccccc1NC(=O)COc1c(Br)cc(Br)c2cccnc12`, for which the inhibition was -12.8%.
As for `O=C(O)c1ccccc1NC(=O)c1ccccc1-c1ccccc1C(=O)O`, the inhibition was -1.15%.
In the case of `Cc1ccc(C(=O)N2CCC(n3nccc3NC(=O)Nc3cccc(F)c3)CC2)cn1`, the inhibition was -8.51%.
Under `COC(=O)c1[nH]c2cccc(C)c2c1NC(=O)CN1CCCc2ccccc21` stands 4.45%; under `O=C(O)c1ccccc1CSc1nc2ccccc2s1`, -11.7%.
To `CCc1ccc2c(c1)C1(NN=C(c3ccccc3)S1)C(=O)N2` (centres undefined) belongs 73% (active); to `O=C(CN1CCN(S(=O)(=O)c2ccc(F)cc2)CC1)Nc1ccccc1F`, 4.08%.
